The results in this text go back to ChEMBL document CHEMBL1141078, “Discovery of potent, nonsystemic apical sodium-codependent bile acid transporter inhibitors (Part 1)” (J Med Chem, 2005).

Series [1] deals with T1, Ileal sodium/bile acid cotransporter (Homo sapiens, UniProt Q12908).
T1 sequence (Q12908 whole entry): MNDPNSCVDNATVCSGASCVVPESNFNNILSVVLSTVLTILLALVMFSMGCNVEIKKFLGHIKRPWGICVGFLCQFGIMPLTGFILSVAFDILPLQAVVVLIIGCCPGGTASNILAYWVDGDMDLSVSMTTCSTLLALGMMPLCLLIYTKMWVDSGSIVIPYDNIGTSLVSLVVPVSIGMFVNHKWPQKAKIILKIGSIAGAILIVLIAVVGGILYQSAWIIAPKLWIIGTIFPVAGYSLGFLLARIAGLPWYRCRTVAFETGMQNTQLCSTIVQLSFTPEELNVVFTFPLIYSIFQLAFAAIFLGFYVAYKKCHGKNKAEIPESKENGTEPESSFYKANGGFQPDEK
The experiment in a line: In vitro inhibition of ASBT mediated uptake of [14C]taurocholate (5 uM) in Baby hamster cells expressing human IBAT. The class given is cell-based. A digest of the protocol: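 BHK cells stably transfected with human IBAT cDNA (H14) were seeded 24–72 h before assay at cell densities adjusted to that interval. Cells were washed, then incubated for 2 h at 37 °C in DMEM (4.5 g/L glucose, 0.2% fatty-acid-free BSA) with test compound and [14C]taurocholate. Wells were washed with cold PBS containing BSA and then with PBS alone. Cell-associated radioactivity was measured by scintillation counting, and IC50 values were derived.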

Series [2] addresses T1, Ileal sodium/bile acid cotransporter. The experiment in a line: Effect on serum total cholesterol in cholesterol-fed hamster; control is at 135. The series is classed as functional.
For series [3] the target is unchanged. The experiment in a line: Effect on 24 hr fecal weight in cholesterol-fed hamster; control is at 2.1. The series is classed as functional, Feces.
The target is the same in series [4]. The experiment in a line: Effect on fecal bile acid in cholesterol-fed hamster; control is at 8.0. The series is classed as functional, Feces.
For series [5] the target is unchanged. The experiment in a line: Effect on serum total cholesterol in cholesterol-fed hamster; control is at 143. The class given is functional.
The target is the same in series [6]. The experiment in a line: Effect on 24 hr fecal weight in cholesterol-fed hamster; control is at 2.3. The class given is functional, Feces.
For series [7] the target is unchanged. The experiment in a line: Effect on fecal bile acids in cholesterol-fed hamster; control is at 6.2. The series is classed as functional, Feces.
For series [8] the target is unchanged. The experiment in a line: Effect on serum total cholesterol in cholesterol-fed hamster; control is at 129. The series is classed as functional.
Series [9] has the same target. The experiment in a line: Effect on 24 hr fecal weight in cholesterol-fed hamster; control is at 1.7. The series is classed as functional, Feces.
The target is the same in series [10]. The experiment in a line: Effect on fecal bile acid in cholesterol-fed hamster; control is at 6.1. The series is classed as functional, Feces.
Series [11] has the same target. The experiment in a line: Effect on serum total cholesterol in cholesterol-fed hamster; control is at 195. The class given is functional.
Series [12] has the same target. The experiment in a line: Effect on 24 hr fecal weight in cholesterol-fed hamster; control is at 3.5. The class given is functional, Feces.
Series [13] shares this target. The experiment in a line: Effect on fecal bile acid in cholesterol-fed hamster; control is at 8.7. The class given is functional, Feces.

The term IC50 denotes the concentration that inhibits the measured activity by half. Molecule `CCCCC1(CCCC)CS(=O)(=O)c2ccc(N(C)C)cc2[C@@H](c2ccc(OC)cc2)[C@H]1O` came in with an IC50 in series [1] of 7 nM. On the same count and under the same terms, with `CCCCC1(CCCC)CS(=O)(=O)c2c(cccc2N(C)C)[C@@H](c2ccc(F)cc2)[C@H]1O` the figure was 180 nM. The molecule `CCCCC1(CCCC)CS(=O)(=O)c2ccc([N+](C)(C)C)cc2[C@@H](c2ccccc2)[C@H]1O` showed an IC50 in series [1] of 210 nM. This IC50 and that of the molecule before are within 1.5-fold of each other. `CCCCC1(CCCC)CS(=O)(=O)c2ccc(OC)cc2[C@@H](c2ccc(F)cc2)[C@H]1O` registered an IC50 in [1] of 50 nM. In turn, `CCCCC1(CCCC)CS(=O)(=O)c2ccc(N(C)C)cc2[C@@H](c2ccc(F)cc2)[C@H]1O` showed an IC50 in series [1] of 10 nM. The molecule `C=CCCCCCCCCOc1ccc2c(c1)S(=O)(=O)C[C@@](CC)(CCCC)[C@H](O)[C@@H]2c1ccccc1` had an IC50 in series [1] of 16000 nM. The same measure, in the same setting: the value for `CCCC[C@]1(CC)CS(=O)(=O)c2ccc(NO)cc2[C@@H](c2ccccc2)[C@H]1O` was 260 nM; that for `CCCC[C@]1(CC)CS(=O)(=O)c2ccc(SC)cc2[C@@H](c2ccc(F)cc2)[C@H]1O` was 19 nM. On the same count and under the same terms, the value for `CC1(C)CS(=O)(=O)c2ccc(N)cc2[C@@H](c2ccccc2)[C@H]1O` was over 50000 nM; that for `CCCC[C@]1(CC)CS(=O)(=O)c2ccc(-c3ccccc3)cc2[C@@H](c2cccc(OC)c2)[C@H]1O` was 180 nM. The same measure, in the same setting: the value for `CCCCC1(CCCC)CS(=O)(=O)c2ccc(Br)cc2[C@@H](c2ccccc2Br)[C@H]1O` was 550 nM; that for `CCCCC1(CCCC)CS(=O)(=O)c2ccc(N(C)C)cc2[C@@H](c2ccccc2)[C@H]1O` was 13 nM. `CCCC[C@]1(CC)CS(=O)(=O)c2ccc(Br)cc2[C@@H](c2cccc(OC)c2)[C@H]1O` yielded an IC50 in series [1] of 70 nM. This IC50 is about 5.4-fold higher than that of the molecule before. The same measure, in the same setting: the value for `CCCCCC1(CCCCC)CS(=O)(=O)c2ccc(C)cc2[C@@H](c2ccc(F)cc2)[C@H]1O` was 318 nM; that for `CCCCC1(CCCC)CS(=O)(=O)c2c(F)cccc2[C@@H](c2ccc(F)cc2)[C@H]1O` was 180 nM. Regarding `CCCC[C@]1(CC)CS(=O)(=O)c2ccc(N(C)C)cc2[C@@H](c2ccccc2)[C@H]1O`, the Total cholesterol in [2] amounted to 97 mg/dL. For the same molecule, the Fecal weight in [3] amounted to 2.1 g. In [1], it took 5 nM to reach half-maximal inhibition (IC50). In addition, in series [4], the FBA is recorded as 13.7 ((mmol/day)/100g). As to `CCCC[C@]1(CC)CS(=O)(=O)c2ccc(NS(C)(=O)=O)cc2[C@@H](c2ccccc2)[C@H]1O`, 600 nM corresponded to half-maximal inhibition in [1] (IC50).

For `CCCC[C@]1(CC)CS(=O)(=O)c2ccc(NC(C)=O)cc2[C@@H](c2ccccc2)[C@H]1O`, it took 90 nM to reach half-maximal inhibition in series [1] (IC50). The molecule `CCCCC1(CCCC)CS(=O)(=O)c2cc(OC)ccc2[C@@H](c2ccccc2)[C@H]1O` yielded an IC50 in series [1] of 190 nM. The same measure, in the same setting: the value for `CCCC[C@]1(CC)CS(=O)(=O)c2ccc(N(O)C(=O)OC(C)(C)C)cc2[C@@H](c2ccccc2)[C@H]1O` was 2670 nM.

In series [1], `CCCC[C@]1(CC)CS(=O)(=O)c2ccc(N3CCCC3)cc2[C@@H](c2ccc(F)cc2)[C@H]1O` had an IC50 of 59 nM. Regarding `CCCC[C@]1(CC)CS(=O)(=O)c2cc(OC)ccc2[C@@H](c2ccccc2)[C@H]1O`, the Total cholesterol in series [5] turned out to be 126 mg/dL. Besides, in series [6], the Fecal weight is 2.4 g. In [1], the IC50 worked out at 120 nM. In addition, the FBA in series [7] is 11.9 ((mmol/day)/100g). For the molecule `CCCC[C@]1(CC)CS(=O)(=O)c2ccc(C)cc2[C@@H](c2ccc(F)cc2)[C@H]1O`, the IC50 in series [1] turned out to be 21 nM. This lies in the double-digit nanomolar range. Still for that read-out and setting: with `CCCC[C@]1(CC)CS(=O)(=O)c2ccc(NC(=O)OCc3ccccc3)cc2[C@@H](c2ccccc2)[C@H]1O` the figure was 400 nM. Regarding `CCCC[C@]1(CC)CS(=O)(=O)c2ccc(N)cc2[C@@H](c2ccccc2)[C@H]1O`, in [8], the Total cholesterol turned out to be 126 mg/dL. In series [9], this molecule had a Fecal weight of 1.6 g. Further, the IC50 in [1] is 68 nM. Besides, the FBA in [10] is on record as 8.8 ((mmol/day)/100g). In series [1], `CCCCC1(CCCC)CS(=O)(=O)c2ccc(C)cc2[C@@H](c2ccc(F)cc2)[C@H]1O` gave an IC50 of 46 nM. Still for that read-out and setting: with `CCCCC1(CCCC)CS(=O)(=O)c2c(OC)cc(N(C)C)cc2[C@@H](c2ccc(OC)cc2)[C@H]1O` the figure was 2 nM. On the same count and under the same terms, with `CCCCCCNc1ccc2c(c1)[C@@H](c1ccccc1)[C@@H](O)[C@](CC)(CCCC)CS2(=O)=O` the figure was 1670 nM; with `CCCC[C@]1(CC)CS(=O)(=O)c2ccc(OC)cc2[C@@H](c2ccccc2)[C@H]1O`, 55 nM; with `CCCCCC(=O)Nc1ccc2c(c1)[C@@H](c1ccccc1)[C@@H](O)[C@](CC)(CCCC)CS2(=O)=O`, 300 nM. Same read-out and setting: the value for `CCCCC1(CCCC)CS(=O)(=O)c2cc(N(C)C)ccc2[C@@H](c2ccccc2)[C@H]1O` was 120 nM. The molecule `CCCCC1(CCCC)CS(=O)(=O)c2ccc(N(C)C)cc2[C@@H](c2ccc(OCCOCCOCC[N+](CC)(CC)CC)cc2)[C@H]1O.[Br-]` came in with a Total cholesterol in [11] of 141 mg/dL. In addition, the Fecal weight in series [12] worked out at 3.9 g. Also, the IC50 in series [1] amounted to 3 nM. Besides, the FBA in series [13] was 16.2 ((mmol/day)/100g). As usually defined, the Inhibition is the relative decrease from the control value, in per cent. Read a low Inhibition as a weak effect. As to `CCCC[C@]1(CC)CS(=O)(=O)c2ccccc2[C@H](c2ccccc2)[C@H]1O` (racemic), the Inhibition in series [1] is 37%. `CCCC[C@]1(CC)CS(=O)(=O)c2ccccc2[C@@H](c2ccccc2)[C@@H]1O` (racemic) registered an IC50 in [1] of 4800 nM. For the molecule `CCCC[C@]1(CC)CS(=O)(=O)c2ccccc2[C@@H](c2ccccc2)[C@H]1O` (racemic), the IC50 in [1] was 280 nM.
